Xi reactivation: activators of X-chromosome reactivation in mouse fibroblasts. XiGFP mouse fibroblasts, % GFP-positive cells imaging, 3 d; cells co-treated with 5-aza-dC sensitizer; scaled so ellipticine positive control = 100%. activation, % at 7.58 µM. 360,000 tested, 0.055% active. AID 743238;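 active = mean normalized replicate activation at least 10% and every replicate at or above 10%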;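 note: 0% = median of on-plate neutral control wells and 100% = ellipticine 6 µM median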
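Schedule: 3 d treatment, 15 min room-temperature fixation; system: 68-5-11 XiGFP fibroblast line; buffer or medium: DMEM plus 5-aza-dC sensitizer; control set: ellipticine 6 µM positive control; compound: one concentration, pinned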
HGIII-sPLA2 inh: Inhibits HGIII-sPLA2 liposome hydrolysis, primary screen. Q9NZ20. 370,000 tested, 0.56% active. QFRET BODIPY PC-A2 liposome hydrolysis, fluorescence. inhibition, % at 12.2 µM;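 active = inhibition above mean plus 3 SD of compounds lying within the high and low control bounds, cut at about 19% in these data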;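 note: 0% = median of test compound wells and 100% = no enzyme DMSO wells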
Target sequence (Q9NZ20 whole entry, looked up): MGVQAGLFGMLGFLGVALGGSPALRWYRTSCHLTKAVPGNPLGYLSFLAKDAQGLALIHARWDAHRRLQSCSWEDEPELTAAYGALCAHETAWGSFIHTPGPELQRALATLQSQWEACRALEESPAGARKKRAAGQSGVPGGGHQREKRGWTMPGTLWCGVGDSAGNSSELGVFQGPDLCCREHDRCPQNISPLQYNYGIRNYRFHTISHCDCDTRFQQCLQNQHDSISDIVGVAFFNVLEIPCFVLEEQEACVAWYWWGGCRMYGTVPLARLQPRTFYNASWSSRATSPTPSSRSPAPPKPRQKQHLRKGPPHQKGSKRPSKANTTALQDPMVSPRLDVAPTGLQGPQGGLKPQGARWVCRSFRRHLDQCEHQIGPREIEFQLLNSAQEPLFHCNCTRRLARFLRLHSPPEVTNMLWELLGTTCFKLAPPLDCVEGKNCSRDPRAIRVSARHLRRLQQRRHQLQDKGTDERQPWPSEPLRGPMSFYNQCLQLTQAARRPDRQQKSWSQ
SR-BI uptake up: enhances SR-BI lipid uptake from DiI-HDL. CHO ldlA[mSR-BI] cells, DiI-HDL uptake fluorescence, 3 h; 100 = double the neutral-control signal. AID 504775. activation, % at 12.5 µM. 320,000 tested, 0.096% active;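 active = mean replicate activation of at least 60% and every replicate at or above 60%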;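 note: 0% = median plate neutral-control signal and 100% = twice that signal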
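Material – SR-BI-overexpressing, LDLR-lacking CHO cells · Medium – BSA-supplemented, HEPES-buffered Ham's F12, pH 7.4 · Doses – single concentration · Times – compound with DiI-HDL co-incubation, 3 h at 37 °C · Measured by – bottom-read fluorescence, 550/595 nm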
SR-BI HDL uptake: mouse SR-BI HDL lipid transfer inhibition; Q61009; inhibition, % at 12.5 µM; 320,000 tested, 0.96% active; ldlA[mSR-BI] CHO cells, DiI-HDL uptake fluorescence, 3 h;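 active = mean replicate inhibition of at least 70% and a set share of replicates each scoring 70 or more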;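 note: 0% = median of neutral control wells and 100% = median of positive control wells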
ARNT TACC3 PPI: disrupts binding between human ARNT and TACC3. AlphaScreen His-ARNT PAS-B/GST-TACC3 binding, luminescence; TACC3 fragment carries E629A point mutation. inhibition, % at 9.99 µM. 390,000 tested, 0.66% active;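 active = mean inhibition of replicates at least 50% and at least half of replicates each reaching 50%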;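 note: 0% = complete ARNT plus TACC3 wells and 100% = ARNT alone without TACC3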
NSD2 HMT inh: NSD2 (human) methyltransferase inhibition. NSD2 peptide methylation, AlphaScreen, 120 min. O96028. inhibition, % at 12.5 µM. 310,000 tested, 0.54% active; in the data active = inhibition above about 50%
ARNT Alpha ctr-1: AlphaScreen artifact in ARNT/TACC3 counter-screen; shares compounds with ARNT TACC3 PPI; His-ARNT PASB-GST AlphaScreen artifact counter-screen, luminescence; AC50, µM (doses to about 68 µM), for the others: at the highest dose activity change, negative = signal decrease; 1,200 tested, 50% active; AID 651705;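 active = every separate test run was called active for a drop in luminescence, with AC50 within twice the top valid dose, actives reach about 71 µM in these data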
ARNT Alpha ctr-2: counter-screen for ARNT-TACC3 inhibitors: AlphaScreen artifacts; shares compounds with ARNT TACC3 PPI; Dual-tagged His-ARNT PASB-GST AlphaScreen artifact counter-screen; AC50, µM; 45 tested, 70% active; AID 720564;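 active = luminescence drop, with half-maximal potency fitted within twice the sample's top valid dose, cut at about 70 µM in these data; inactive = the rest, including signal moving the wrong way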
Starred values were filed as active, the others as inactive; [ ] = remark or other dose. Most compounds without a hit are left out; they make up all but 2% or so of the library.

How did Cc1ccc(S(=O)(=O)CCc2nnc(NC(=O)c3ccccc3)s2)cc1 do in these assays?
ARNT Alpha ctr-2: inactive

What do the screens show for `Cc1ccc(CNc2nc(-c3ccccn3)nnc2-c2ccccc2)cc1C`?
ARNT Alpha ctr-1: 2.8µM*

What do the screens show for `CS(=O)(=O)N1CC(=O)N2[C@H](C1)[C@@H](c1ccc(C#CCC3CCCC3)cc1)[C@@H]2CO`?
Xi reactivation: 0

How did CCc1ccc2c(c1)C1(NN=C(c3ccc(C)cc3)S1)C(=O)N2 (configuration not stated) do in these assays?
HGIII-sPLA2 inh: -2; SR-BI uptake up: -69; SR-BI HDL uptake: 69; ARNT TACC3 PPI: 61*; NSD2 HMT inh: 21; ARNT Alpha ctr-1: 2.8µM*

Results for O=C(N[C@@H]1CC[C@H](CCn2cc(-c3ccccn3)nn2)O[C@H]1CO)c1cccnc1 ?
Xi reactivation: 0; ARNT TACC3 PPI: 84*; ARNT Alpha ctr-1: 44µM*

What do the screens show for `C=CCn1c(Cc2csc(N)n2)nnc1SCC(=O)Nc1ccc(C(=O)OCC)cc1`?
HGIII-sPLA2 inh: -14; SR-BI uptake up: -19; SR-BI HDL uptake: 19; ARNT TACC3 PPI: 61*; ARNT Alpha ctr-1: -30%

How did COc1ccc(CCNC(=O)CSc2nnc(Cc3csc(N)n3)n2C)cc1OC do in these assays?
HGIII-sPLA2 inh: 4; SR-BI uptake up: 27; SR-BI HDL uptake: -27; ARNT TACC3 PPI: 28*; NSD2 HMT inh: 1; ARNT Alpha ctr-1: -10%

Results for O=C(C[C@@H]1C[C@H]2c3cc(NS(=O)(=O)c4ccc(F)cc4)ccc3O[C@H]2[C@@H](CO)O1)NCc1ccc(Oc2ccccc2)cc1 ?
Xi reactivation: 0; ARNT TACC3 PPI: 1

How did O=c1cc(CSc2ccc(Cl)cc2)nc(-c2ccccn2)[nH]1 do in these assays?
Xi reactivation: 0; HGIII-sPLA2 inh: -9; SR-BI uptake up: -7; SR-BI HDL uptake: 7; ARNT TACC3 PPI: 61*; NSD2 HMT inh: 2; ARNT Alpha ctr-1: 53µM*

What do the screens show for `COc1cc2c(cc1OC)C(c1cc(OC)c(OC)c(OC)c1)NCC2` (configuration not stated)?
HGIII-sPLA2 inh: 7; SR-BI uptake up: 5; SR-BI HDL uptake: -5; ARNT TACC3 PPI: 0; NSD2 HMT inh: 0

What do the screens show for `CC1CCN(C(=O)CSc2nnc(CNC(=O)c3ccco3)o2)CC1`?
HGIII-sPLA2 inh: 3; SR-BI uptake up: -6; SR-BI HDL uptake: 6; NSD2 HMT inh: 1

Results for Nc1c(N(Cc2ccco2)C(=O)COc2ccccc2Cl)c(=O)[nH]c(=O)n1Cc1ccccc1 ?
Xi reactivation: 0; HGIII-sPLA2 inh: 2; SR-BI uptake up: 4; SR-BI HDL uptake: -4; ARNT TACC3 PPI: -6

How did CN(C)c1ccc2c(c1)[C@@H]1C[C@@H](CC(=O)N3CCOCC3)O[C@@H](CO)[C@@H]1O2 do in these assays?
Xi reactivation: 0; ARNT TACC3 PPI: 70*; ARNT Alpha ctr-1: -8%[38 µM]

What do the screens show for `C[C@@H]1CN([C@H](C)CO)C(=O)c2cc(NS(C)(=O)=O)ccc2O[C@@H]1CN(C)S(=O)(=O)c1ccc(F)cc1`?
Xi reactivation: 0; ARNT TACC3 PPI: active; ARNT Alpha ctr-1: -12%[38 µM]

What do the screens show for `O=C(CSc1ccc(-c2ccccn2)nn1)Nc1nccs1`?
Xi reactivation: 0; HGIII-sPLA2 inh: 3; ARNT TACC3 PPI: 61*; NSD2 HMT inh: -1; ARNT Alpha ctr-1: 60µM*; ARNT Alpha ctr-2: 4.7*

How did O=C(O)c1ccc(C2CCCCC2)cn1 do in these assays?
HGIII-sPLA2 inh: 4; SR-BI HDL uptake: 4; ARNT TACC3 PPI: 63*; NSD2 HMT inh: 0; ARNT Alpha ctr-1: -22%

How did COc1ccccc1NS(=O)(=O)c1cc(C(=O)NCC(C)(C)N2CCOCC2)ccc1C do in these assays?
Xi reactivation: -1; HGIII-sPLA2 inh: 4; SR-BI uptake up: 1; SR-BI HDL uptake: -1; ARNT TACC3 PPI: -3; NSD2 HMT inh: 0

Results for CCCCCc1cc(=O)oc2c(C(CCN3CCCC3)c3ccc(N(C)C)cc3)c(OC)cc(OC)c12 (configuration not stated) ?
Xi reactivation: 0; HGIII-sPLA2 inh: -5; SR-BI uptake up: 2; SR-BI HDL uptake: -2; ARNT TACC3 PPI: 51*; ARNT Alpha ctr-1: 9.6µM*

How did COc1ccc(-c2[nH]ncc2/C=N\NC(=O)c2cccs2)cc1OC do in these assays?
Xi reactivation: 0; HGIII-sPLA2 inh: 2; SR-BI uptake up: -11; SR-BI HDL uptake: 11; ARNT TACC3 PPI: 51*; NSD2 HMT inh: 2; ARNT Alpha ctr-1: -22%

What do the screens show for `O=C(NCC1CC1)c1cc(-c2ccccc2)on1`?
ARNT Alpha ctr-1: 1%[38 µM]

What do the screens show for `O=C(C[C@H]1CC[C@@H](NC(=O)c2ccccc2)[C@H](CO)O1)Nc1ccc(-c2ccccc2)cc1`?
Xi reactivation: 0; ARNT TACC3 PPI: 51*; ARNT Alpha ctr-1: -1%[42 µM]

How did Cc1nc2ccccc2c(=O)n1/N=C/c1ccc(O)c(O)c1O do in these assays?
Xi reactivation: 0; HGIII-sPLA2 inh: 12; SR-BI uptake up: 0; SR-BI HDL uptake: 0; ARNT TACC3 PPI: 52*; ARNT Alpha ctr-1: -12%

What do the screens show for `CC(=O)Nc1ccc(S(=O)(=O)NCC(=O)OCC(=O)N2CCc3ccccc32)cc1`?
HGIII-sPLA2 inh: 2; SR-BI uptake up: 38; SR-BI HDL uptake: -38; ARNT TACC3 PPI: -17; NSD2 HMT inh: -2

How did Cc1ccc(-n2c(SCC(N)=O)nnc2-c2ccccn2)cc1 do in these assays?
HGIII-sPLA2 inh: 16; SR-BI uptake up: 1; SR-BI HDL uptake: -1; ARNT TACC3 PPI: 55*; NSD2 HMT inh: -4; ARNT Alpha ctr-1: -21%

What do the screens show for `Cc1nc(NC(=O)c2ccccc2)sc1-c1cc(C(=O)N2CCOCC2)nn1CCO`?
Xi reactivation: 0; HGIII-sPLA2 inh: 0

Screens: PubChem, several laboratories
